Results on 3 compounds are retold here after ChEMBL document CHEMBL1250448, “Inhibitor hijacking of Akt activation” (Nat Chem Biol, 2009).

In test [1] the target is T1, Ephrin type-A receptor 1 (Homo sapiens) (UniProt P21709).
T1 sequence (whole entry): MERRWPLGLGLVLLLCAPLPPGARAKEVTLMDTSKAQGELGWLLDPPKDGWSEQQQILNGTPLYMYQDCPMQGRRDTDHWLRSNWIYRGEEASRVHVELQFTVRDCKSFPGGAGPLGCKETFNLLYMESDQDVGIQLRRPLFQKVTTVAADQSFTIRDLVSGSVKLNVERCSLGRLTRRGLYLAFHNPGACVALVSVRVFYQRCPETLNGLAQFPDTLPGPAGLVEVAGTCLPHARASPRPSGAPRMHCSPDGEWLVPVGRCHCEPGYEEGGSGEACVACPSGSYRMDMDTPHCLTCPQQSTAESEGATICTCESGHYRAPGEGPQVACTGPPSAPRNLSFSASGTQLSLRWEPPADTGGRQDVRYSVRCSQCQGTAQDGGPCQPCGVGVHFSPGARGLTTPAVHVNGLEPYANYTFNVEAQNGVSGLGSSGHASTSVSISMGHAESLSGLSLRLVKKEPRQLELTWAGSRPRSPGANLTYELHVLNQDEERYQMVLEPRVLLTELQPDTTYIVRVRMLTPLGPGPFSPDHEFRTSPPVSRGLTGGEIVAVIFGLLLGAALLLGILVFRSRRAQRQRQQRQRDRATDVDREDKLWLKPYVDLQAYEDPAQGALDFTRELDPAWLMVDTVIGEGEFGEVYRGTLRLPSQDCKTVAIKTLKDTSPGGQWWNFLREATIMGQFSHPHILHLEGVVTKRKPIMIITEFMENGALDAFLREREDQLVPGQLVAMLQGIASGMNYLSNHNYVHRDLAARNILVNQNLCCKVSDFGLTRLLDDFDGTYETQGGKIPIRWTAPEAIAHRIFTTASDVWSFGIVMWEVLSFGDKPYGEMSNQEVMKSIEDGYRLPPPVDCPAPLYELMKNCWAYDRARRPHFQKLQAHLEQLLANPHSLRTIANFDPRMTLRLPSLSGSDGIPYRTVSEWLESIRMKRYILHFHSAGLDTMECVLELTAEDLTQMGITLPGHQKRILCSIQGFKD
Kind of test: Inhibition of EPHA1 at 1 uM in presence of 10 uM ATP by Select Screen kinase assay relative to untreated control. An outline of the steps: (§1)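 Single-point screen at 1 μM against a panel of 220 purified kinases, run by Invitrogen staff as a SelectScreen profiling service. Read-out is percent inhibition of kinase activity.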

Test [2] has as its target Tyrosine-protein kinase Yes (Homo sapiens) (UniProt P07947). The experiment in a line: Inhibition of YES1 at 1 uM in presence of 10 uM ATP by Select Screen kinase assay relative to untreated control. An outline of the steps: (§2)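 Commercial SelectScreen profiling panel of 220 purified kinases. Each kinase was tested at a single inhibitor concentration of 1 μM, and activity was expressed as percent inhibition.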

For test [3], the target named is Fibroblast growth factor receptor 2 (Homo sapiens) (UniProt P21802). The experiment in a line: Inhibition of FGFR2 at 1 uM in presence of 10 uM ATP by Select Screen kinase assay relative to untreated control. An outline of the steps:
(§3)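 Single-concentration profiling at 1 μM against a panel of 220 purified kinases, run as an outsourced SelectScreen kinase profiling service. Activity is expressed as percent inhibition.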

The target in test [4] is Mitogen-activated protein kinase 14 (Homo sapiens) (UniProt Q16539). The experiment in a line: Inhibition of MAPK14 at 1 uM in presence of 100 uM ATP by Select Screen kinase assay relative to untreated control. An outline of the steps: as §3
Test [5] concerns the target Platelet-derived growth factor receptor alpha (Homo sapiens) (UniProt P16234). The experiment in a line: Inhibition of PDGFRalpha at 1 uM in presence of 100 uM ATP by Select Screen kinase assay relative to untreated control. An outline of the steps:
as §2

Test [6] has as its target Ephrin type-A receptor 5 (Homo sapiens) (UniProt P54756). Kind of test: Inhibition of EPHA5 at 1 uM in presence of 10 uM ATP by Select Screen kinase assay relative to untreated control. An outline of the steps:
as §1

Test [7] has as its target Fibroblast growth factor receptor 4 (Homo sapiens) (UniProt P22455). Kind of test: Inhibition of FGFR4 at 1 uM in presence of 10 uM ATP by Select Screen kinase assay relative to untreated control. An outline of the steps: as §3
The subject of test [8] is Serine/threonine-protein kinase B-raf (Homo sapiens), P15056 [V600E]. Kind of test: Inhibition of BRAF V599E mutant at 1 uM in presence of 100 uM ATP by Select Screen kinase assay relative to untreated control. An outline of the steps: as §1
The target in test [9] is Serine/threonine-protein kinase PAK 2 (Homo sapiens) (UniProt Q13177). Kind of test: Inhibition of PAK2 at 1 uM in presence of 10 uM ATP by Select Screen kinase assay relative to untreated control. An outline of the steps: as §2
The target of test [10] is Fibroblast growth factor receptor 1 (Homo sapiens) (UniProt P11362). Kind of test: Inhibition of FGFR1 at 1 uM in presence of 10 uM ATP by Select Screen kinase assay relative to untreated control. An outline of the steps:
as §1

Test [11] deals with Hepatocyte growth factor receptor (Homo sapiens) (UniProt P08581). Kind of test: Inhibition of MET at 1 uM in presence of 10 uM ATP by Select Screen kinase assay relative to untreated control. An outline of the steps:
as §3

Test [12] addresses Receptor tyrosine-protein kinase erbB-2 (Homo sapiens) (UniProt P04626). The experiment in a line: Inhibition of ERBB2 at 1 uM in presence of 10 uM ATP by Select Screen kinase assay relative to untreated control. An outline of the steps: as §1
Test [13] deals with Mitogen-activated protein kinase 3 (ERK1) (Homo sapiens) (UniProt P27361). The experiment in a line: Inhibition of MAPK3 at 1 uM in presence of 10 uM ATP by Select Screen kinase assay relative to untreated control.
Test [14] concerns the target Insulin receptor-related protein (Homo sapiens) (UniProt P14616). Kind of test: Inhibition of INSRR at 1 uM in presence of 100 uM ATP by Select Screen kinase assay relative to untreated control. An outline of the steps: as §3
Test [15] addresses G protein-coupled receptor kinase 5 (Homo sapiens) (UniProt P34947). Kind of test: Inhibition of GRK5 at 1 uM in presence of 10 uM ATP by Select Screen kinase assay relative to untreated control. An outline of the steps:
as §3

Receptor tyrosine-protein kinase erbB-2 (Homo sapiens), sequence (P04626 whole entry): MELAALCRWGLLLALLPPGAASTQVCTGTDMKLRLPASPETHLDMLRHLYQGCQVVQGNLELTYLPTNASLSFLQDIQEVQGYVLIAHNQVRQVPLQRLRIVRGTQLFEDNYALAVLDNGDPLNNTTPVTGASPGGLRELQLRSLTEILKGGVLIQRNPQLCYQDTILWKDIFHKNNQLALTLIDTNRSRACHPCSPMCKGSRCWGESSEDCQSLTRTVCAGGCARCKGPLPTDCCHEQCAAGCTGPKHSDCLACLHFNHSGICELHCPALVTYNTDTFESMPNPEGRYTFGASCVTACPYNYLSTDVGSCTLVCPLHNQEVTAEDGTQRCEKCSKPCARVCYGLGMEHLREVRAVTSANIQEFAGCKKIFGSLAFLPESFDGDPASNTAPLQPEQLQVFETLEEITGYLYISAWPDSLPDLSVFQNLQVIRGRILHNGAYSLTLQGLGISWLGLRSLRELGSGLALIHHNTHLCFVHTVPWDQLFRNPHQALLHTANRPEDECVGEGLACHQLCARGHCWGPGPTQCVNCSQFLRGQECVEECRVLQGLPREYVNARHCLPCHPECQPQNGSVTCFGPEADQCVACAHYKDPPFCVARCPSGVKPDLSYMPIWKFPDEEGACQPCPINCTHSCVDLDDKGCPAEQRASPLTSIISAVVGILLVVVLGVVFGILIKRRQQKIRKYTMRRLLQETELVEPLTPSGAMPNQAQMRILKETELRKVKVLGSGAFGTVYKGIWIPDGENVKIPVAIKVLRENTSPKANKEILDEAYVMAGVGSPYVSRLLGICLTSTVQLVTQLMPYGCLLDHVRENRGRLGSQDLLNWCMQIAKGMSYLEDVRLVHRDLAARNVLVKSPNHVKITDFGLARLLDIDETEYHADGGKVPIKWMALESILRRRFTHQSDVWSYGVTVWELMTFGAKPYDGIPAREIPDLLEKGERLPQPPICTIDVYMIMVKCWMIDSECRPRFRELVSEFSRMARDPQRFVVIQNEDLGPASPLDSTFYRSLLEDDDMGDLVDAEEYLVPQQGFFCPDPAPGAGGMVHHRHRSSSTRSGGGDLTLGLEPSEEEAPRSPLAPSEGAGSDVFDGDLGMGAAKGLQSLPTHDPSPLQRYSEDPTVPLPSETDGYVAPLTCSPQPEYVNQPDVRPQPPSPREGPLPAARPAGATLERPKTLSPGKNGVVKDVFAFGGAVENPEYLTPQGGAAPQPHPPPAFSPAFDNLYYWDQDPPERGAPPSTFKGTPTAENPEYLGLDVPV
Serine/threonine-protein kinase PAK 2 (Homo sapiens), sequence (Q13177 whole entry): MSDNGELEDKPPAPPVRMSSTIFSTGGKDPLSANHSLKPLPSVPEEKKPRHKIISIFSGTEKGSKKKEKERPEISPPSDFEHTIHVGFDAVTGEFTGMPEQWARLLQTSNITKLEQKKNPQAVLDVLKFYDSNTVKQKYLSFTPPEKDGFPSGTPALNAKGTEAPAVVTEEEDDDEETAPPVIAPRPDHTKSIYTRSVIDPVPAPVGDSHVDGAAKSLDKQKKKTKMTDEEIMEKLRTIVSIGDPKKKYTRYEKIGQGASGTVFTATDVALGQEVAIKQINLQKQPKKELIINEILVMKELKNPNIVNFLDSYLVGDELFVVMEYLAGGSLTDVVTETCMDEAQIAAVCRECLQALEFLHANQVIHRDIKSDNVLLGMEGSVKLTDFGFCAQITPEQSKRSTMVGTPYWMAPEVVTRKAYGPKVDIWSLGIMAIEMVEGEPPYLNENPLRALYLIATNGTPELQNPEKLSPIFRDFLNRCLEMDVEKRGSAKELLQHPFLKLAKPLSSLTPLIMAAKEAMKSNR
Fibroblast growth factor receptor 1 (Homo sapiens), sequence (P11362 22-822 limits assumed): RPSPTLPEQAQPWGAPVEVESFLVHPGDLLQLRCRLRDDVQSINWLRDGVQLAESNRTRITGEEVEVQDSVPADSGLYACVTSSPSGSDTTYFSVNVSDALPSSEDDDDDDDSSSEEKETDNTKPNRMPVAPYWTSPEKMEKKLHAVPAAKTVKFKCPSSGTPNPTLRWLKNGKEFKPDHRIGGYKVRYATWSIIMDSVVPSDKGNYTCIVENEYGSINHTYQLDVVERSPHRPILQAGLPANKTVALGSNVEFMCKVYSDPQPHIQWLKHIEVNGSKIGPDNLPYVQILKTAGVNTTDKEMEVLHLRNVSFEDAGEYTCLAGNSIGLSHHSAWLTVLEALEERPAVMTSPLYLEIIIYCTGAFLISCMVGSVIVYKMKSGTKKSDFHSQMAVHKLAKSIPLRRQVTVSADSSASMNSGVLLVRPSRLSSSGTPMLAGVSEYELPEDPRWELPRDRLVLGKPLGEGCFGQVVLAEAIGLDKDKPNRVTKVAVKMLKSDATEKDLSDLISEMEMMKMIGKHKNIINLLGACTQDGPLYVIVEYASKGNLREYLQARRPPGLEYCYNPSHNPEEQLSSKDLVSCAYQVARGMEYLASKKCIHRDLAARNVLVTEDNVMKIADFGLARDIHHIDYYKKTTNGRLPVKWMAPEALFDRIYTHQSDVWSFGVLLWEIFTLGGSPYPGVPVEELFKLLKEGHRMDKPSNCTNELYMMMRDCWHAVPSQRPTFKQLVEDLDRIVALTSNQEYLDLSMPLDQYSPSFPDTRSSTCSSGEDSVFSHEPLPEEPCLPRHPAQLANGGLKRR
Serine/threonine-protein kinase B-raf (Homo sapiens), P15056 [V600E], sequence (P15056 whole entry V600E): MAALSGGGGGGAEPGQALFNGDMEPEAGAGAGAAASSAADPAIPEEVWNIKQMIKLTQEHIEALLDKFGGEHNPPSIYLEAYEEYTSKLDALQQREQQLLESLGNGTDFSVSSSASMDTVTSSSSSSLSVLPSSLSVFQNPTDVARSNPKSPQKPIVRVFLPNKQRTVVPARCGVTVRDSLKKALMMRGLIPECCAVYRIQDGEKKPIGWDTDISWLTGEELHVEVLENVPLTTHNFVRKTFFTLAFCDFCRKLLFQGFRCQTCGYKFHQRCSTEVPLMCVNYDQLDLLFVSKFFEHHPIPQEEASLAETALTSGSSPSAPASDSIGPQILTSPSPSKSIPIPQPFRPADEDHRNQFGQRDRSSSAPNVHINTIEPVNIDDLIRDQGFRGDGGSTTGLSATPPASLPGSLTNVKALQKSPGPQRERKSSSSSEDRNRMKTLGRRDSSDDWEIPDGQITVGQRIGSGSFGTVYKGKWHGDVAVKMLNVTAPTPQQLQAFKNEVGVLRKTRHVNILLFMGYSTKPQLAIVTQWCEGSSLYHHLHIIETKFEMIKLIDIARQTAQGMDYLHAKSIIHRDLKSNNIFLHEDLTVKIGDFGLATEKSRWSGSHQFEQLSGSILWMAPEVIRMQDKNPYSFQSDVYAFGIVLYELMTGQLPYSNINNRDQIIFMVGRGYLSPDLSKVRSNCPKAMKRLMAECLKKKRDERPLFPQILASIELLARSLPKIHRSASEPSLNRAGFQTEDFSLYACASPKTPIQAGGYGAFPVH
Ephrin type-A receptor 5 (Homo sapiens), sequence (P54756 whole entry): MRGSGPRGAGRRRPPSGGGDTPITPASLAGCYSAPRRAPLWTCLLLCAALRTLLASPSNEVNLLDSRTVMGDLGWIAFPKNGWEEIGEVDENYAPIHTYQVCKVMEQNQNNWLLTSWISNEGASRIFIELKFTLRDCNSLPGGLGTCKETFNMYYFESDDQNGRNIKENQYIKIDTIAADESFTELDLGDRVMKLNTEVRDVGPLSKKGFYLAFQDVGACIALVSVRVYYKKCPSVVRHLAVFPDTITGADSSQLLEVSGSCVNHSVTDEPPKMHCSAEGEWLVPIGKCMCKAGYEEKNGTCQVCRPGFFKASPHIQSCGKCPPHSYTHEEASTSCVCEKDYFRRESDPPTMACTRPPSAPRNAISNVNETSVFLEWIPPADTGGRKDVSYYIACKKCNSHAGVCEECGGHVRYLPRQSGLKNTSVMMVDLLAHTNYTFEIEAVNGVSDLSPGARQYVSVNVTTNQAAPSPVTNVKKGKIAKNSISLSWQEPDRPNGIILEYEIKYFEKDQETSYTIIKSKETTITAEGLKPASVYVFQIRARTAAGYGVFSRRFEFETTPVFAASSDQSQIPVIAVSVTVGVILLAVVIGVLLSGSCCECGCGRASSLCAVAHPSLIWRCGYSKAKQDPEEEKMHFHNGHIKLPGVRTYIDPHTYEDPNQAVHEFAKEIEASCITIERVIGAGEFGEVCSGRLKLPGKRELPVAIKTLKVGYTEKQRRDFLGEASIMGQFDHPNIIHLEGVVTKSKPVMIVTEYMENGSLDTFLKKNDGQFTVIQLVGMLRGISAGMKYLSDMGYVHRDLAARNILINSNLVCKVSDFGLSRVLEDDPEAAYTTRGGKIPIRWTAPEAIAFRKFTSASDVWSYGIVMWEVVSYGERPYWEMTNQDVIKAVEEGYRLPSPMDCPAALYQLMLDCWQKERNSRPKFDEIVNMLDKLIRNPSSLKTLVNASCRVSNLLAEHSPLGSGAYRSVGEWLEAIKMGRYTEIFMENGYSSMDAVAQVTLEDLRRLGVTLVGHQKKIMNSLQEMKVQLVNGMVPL
Mitogen-activated protein kinase 14 (Homo sapiens), sequence (Q16539 whole entry): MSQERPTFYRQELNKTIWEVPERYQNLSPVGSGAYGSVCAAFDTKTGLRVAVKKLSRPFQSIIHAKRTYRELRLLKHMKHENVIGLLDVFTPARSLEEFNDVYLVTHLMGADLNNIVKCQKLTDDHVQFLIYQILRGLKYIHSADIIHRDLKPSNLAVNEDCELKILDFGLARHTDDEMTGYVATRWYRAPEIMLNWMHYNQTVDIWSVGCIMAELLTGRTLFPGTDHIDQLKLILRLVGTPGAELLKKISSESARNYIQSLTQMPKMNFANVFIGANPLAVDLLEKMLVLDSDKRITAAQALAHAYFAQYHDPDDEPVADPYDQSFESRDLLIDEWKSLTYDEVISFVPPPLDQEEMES

What is called inhibition is the change of the read-out against control, counted positive when it falls. Regarding `COc1ccccc1N1CCN(c2ncnc3[nH]nc(Br)c23)CC1`, the inhibition was found to be 13% in [1]; 20% in test [2]; 12% in test [3]; 17% in test [4]; 3% in [5]; 11% in test [6]. Further, the inhibition in test [7] is 15%; in [8], 9%; in [9], 9%; in test [10] it was 14%; in [11], 8%; in test [12], 8%. Moreover, the inhibition in test [13] stood at 14%; in test [14], 8%; in test [15] it was 7%.
With `O=C(NCCCNc1nc(Nc2cccc(NC(=O)N3CCCC3)c2)ncc1I)c1cccs1`, the inhibition in [1] stood at 13%; in [2] it was 36%; in test [3], 51%; in [4], 16%; in test [5], 93%; in test [6], 18%. Further, the inhibition in [7] is 29%; in test [8] it was 52%; in [9] it was 5%; in test [10], 46%; in test [11], 11%; in [12], 10%. The figures for the inhibition in test [13], in test [14] and in [15] were 47%, 12% and 7%, respectively.
As to `Cc1n[nH]c2ccc(-c3cncc(OC[C@@H](N)Cc4c[nH]c5ccccc45)c3)cc12`, the inhibition is -1% in [1]; 20% in [2]; 3% in [3]; 3% in test [4]; 1% in test [5]; 1% in [6]. In addition, the inhibition in [7] is -2%; in test [8], 45%; in [9], 55%; in test [10], 14%; in [11], 12%; in test [12] it was -6%. Also, the inhibition came out at 43% in test [13], 1% in test [14] and 46% in test [15].
